Measured values: PMC3899497 (Clinical Pharmacokinetics, 2013)
Where two headings read alike, the source gives them in different places.

Tests used:
[1] = assay type: in vivo, human; settings: for AUC(0-inf) / AUC(0-t) / Vd/F / half-life: human, po; for Plasma concentration at 6 h after clopidogrel administration: most subjects, LLOQ 0.25 ng/mL
[2] = cited from earlier work
[3] = test system: ADP-induced platelet aggregation; test: ADP-induced whole-blood platelet aggregation, Multiplate impedance aggregometer; assay type: in vivo, human
Summary of the method: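 Caucasian patients from central Poland undergoing coronary or peripheral interventions received the test drug orally, fasting, 75 mg daily for 7 days beforehand. Blood was drawn 2–3 h post-dose into hirudin tubes, diluted 1:1 with 0.9 % NaCl, and stirred 3 min at 37 °C. ADP was added at 6.4 μmol/L, and impedance was recorded for 6 min. Aggregation was expressed as AUC (AU·min).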

[4] = cited from earlier work; remark: listed apart in the source
[5] = patients, oral clopidogrel 75 mg for 7 days, plasma
[6] = patients, oral clopidogrel 75 mg, plasma
[7] = patients, single oral clopidogrel 300 mg loading dose, plasma
[8] = patients, single oral clopidogrel 300 mg, plasma
[9] = clopidogrel 75 mg maintenance dose, 6.4 μmol/L ADP
[10] = clopidogrel 75 mg, single subject
[11] = clopidogrel 75 mg, diabetes mellitus no (n = 19)
[12] = clopidogrel 75 mg, diabetes mellitus yes (n = 11)
[13] = clopidogrel 75 mg, proton-pump inhibitors no (n = 15)
[14] = clopidogrel 75 mg, proton-pump inhibitors yes (n = 13)
[15] = healthy volunteers, clopidogrel 75 mg, ref 10

## O=C(O)[C@H](c1ccccc1Cl)N1CCc2sccc2C1 [CLPM]
[1]; patients, clopidogrel 75 and 300 mg
  C max in plasma relative to that of the parent drug: thousand-fold greater
[1]; [5]
  C max (mean ± SD): 2,516 ± 1,754 ng/mL
[1]; [6]
  AUCt (mean ± SD): 11,077 ± 7,768 ng·h/mL
  AUC∞ (mean ± SD): 12,383 ± 8,552 ng·h/mL
  t max (mean ± SD): 1.37 ± 0.74 h
[1]; [7]
  C max (mean ± SD): 8,464 ± 3,772 ng/mL
[1]; [8]
  AUCt (mean ± SD): 32,979 ± 12,321 ng·h/mL
  AUC∞ (mean ± SD): 37,249 ± 13,861 ng·h/mL
  t max (mean ± SD): 1.61 ± 1.21 h

## COC(=O)[C@H](c1ccccc1Cl)N1CCC(S)/C(=C\C(=O)O)C1 (some centres unmarked) [CTM]
[2]; healthy control subjects, clopidogrel 600 mg
  C max: 14.5 ng/mL
[2]; method not distinguishing H3 and H4 isomers
  Concentrations in plasma: > 20 ng/mL
[2]; patients with a history of stent thrombosis, clopidogrel 600 mg
  C max: 3.2 ng/mL

## COC(=O)[C@H](c1ccccc1Cl)N1CCc2sccc2C1 [Clopidogrel, (+)-S clopidogrel bisulfate, reference compound]
[1]; plasma, 75 mg
  AUC(0-inf): 6.29 ± 4.11 ng·h/mL
  AUC(0-t): 5.07 ± 3.8 ng·h/mL
  Vd/F: 39200 ± 33500 L
  half-life: 1.71 ± 1.28 h
[1]; plasma, 300 mg
  AUC(0-inf): 21.8 ± 13.3 ng·h/mL
  AUC(0-t): 20.8 ± 13.3 ng·h/mL
  Vd/F: 45500 ± 19200 L
  half-life: 1.99 ± 0.44 h
[1]; patients, oral clopidogrel 75 mg
  CL/F (mean ± SD): 18.96 ± 15.89 ×10^3 L/h
[1]; [5]
  C max (mean ± SD): 2.04 ± 2.0 ng/mL
[1]; patients, single oral clopidogrel 300 mg
  CL/F (mean ± SD): 16.98 ± 10.41 ×10^3 L/h
[1]; [7]
  C max (mean ± SD): 4.51 ± 3.42 ng/mL
[1]; [8]
  t max (mean ± SD): 1.17 ± 0.76 h
[3]; [9]
  Platelet aggregation, mean ± SD: 166 ± 146 AU·min
  Platelet aggregation, median: 141 AU·min
[3]; clopidogrel 75 mg, 38 patients
  Number of patients characterized as non-responders (AUC >468 AU·min): two
  Number of patients with low platelet aggregation (AUC <100 AU·min): 14 patients
[3]; clopidogrel 75 mg, single patient later excluded from the correlation
  Platelet aggregation (AUC), one patient with high H4 concentrations: 637 AU·min
[3]; [10]
  Platelet aggregation, one subject with low H4 concentrations: 747 AU·min
[2]; Argentinean subjects, clopidogrel 75 mg
  C max: 0.9 ng/mL
[2]; Egyptian healthy volunteers, clopidogrel 75 mg
  C max: 4.4 ng/mL
[2]; US healthy volunteers, fasted state, clopidogrel 75 mg
  C max: 1.5 ng/mL
[2]; US healthy volunteers, fed state, clopidogrel 75 mg
  C max: 2.5 ng/mL
[4]
  Fraction of the absorbed drug transformed by carboxyl esterases into CLPM: Up to 85%

## COC(=O)[C@H](c1ccccc1Cl)N1CC[C@H](S)/C(=C\C(=O)O)C1 [H3]
[1]; [11]
  AUCt (mean ± SD): 6.71 ± 4.47 ng·h/mL
  C max (mean ± SD): 4.90 ± 4.02 ng/mL
[1]; [12]
  AUCt (mean ± SD): 7.88 ± 9.33 ng·h/mL
  C max (mean ± SD): 5.96 ± 7.69 ng/mL
[1]; [13]
  AUCt (mean ± SD): 7.03 ± 5.52 ng·h/mL
  C max (mean ± SD): 5.00 ± 4.93 ng/mL
[1]; [14]
  AUCt (mean ± SD): 7.76 ± 8.16 ng·h/mL
  C max (mean ± SD): 5.94 ± 6.63 ng/mL
[1]
  Plasma concentration at 6 h after clopidogrel administration: below the limit of quantification
[1]; [5]
  C max (mean ± SD): 5.29 ± 5.54 ng/mL
[1]; [6]
  AUCt (mean ± SD): 7.37 ± 6.71 ng·h/mL
  AUC∞ (mean ± SD): 7.96 ± 6.85 ng·h/mL
  t max (mean ± SD): 1.08 ± 0.62 h
  t ½ (mean ± SD): 0.78 ± 0.78 h
[1]; [7]
  C max (mean ± SD): 8.47 ± 1.69 ng/mL
[1]; [8]
  AUCt (mean ± SD): 11.24 ± 8.31 ng·h/mL
  AUC∞ (mean ± SD): 11.70 ± 8.33 ng·h/mL
  t max (mean ± SD): 0.83 ± 0.29 h
  t ½ (mean ± SD): 0.72 ± 0.18 h
[2]; [15]
  C max: 17.8 ng/mL

## COC(=O)[C@H](c1ccccc1Cl)N1CCC(S)/C(=C\C(=O)O)C1 (some centres unmarked) [H4]
[1]; after clopidogrel 300 mg (n = 3)
  Exposure to H4 relative to exposure to the H3 isomer: two times greater
[1]; [11]
  AUCt (mean ± SD): 10.46 ± 9.78 ng·h/mL
  C max (mean ± SD): 6.61 ± 6.30 ng/mL
[1]; [12]
  AUCt (mean ± SD): 11.69 ± 9.63 ng·h/mL
  C max (mean ± SD): 8.04 ± 6.55 ng/mL
[1]; [13]
  AUCt (mean ± SD): 9.69 ± 9.81 ng·h/mL
  C max (mean ± SD): 5.92 ± 4.53 ng/mL
[1]; [14]
  AUCt (mean ± SD): 13.10 ± 9.82 ng·h/mL
  C max (mean ± SD): 9.04 ± 8.07 ng/mL
[1]; clopidogrel 75 mg, single patient
  C max, one patient with high platelet aggregation (637 AU·min): 23.3 ng/mL
[1]; [10]
  C max, one subject with high platelet aggregation (747 AU·min): 2.5 ng/mL
[1]
  Plasma concentration at 6 h after clopidogrel administration: below the limit of quantification
[1]; [5]
  C max (mean ± SD): 7.13 ± 6.32 ng/mL
[1]; [6]
  AUCt (mean ± SD): 11.30 ± 9.58 ng·h/mL
  AUC∞ (mean ± SD): 11.97 ± 9.75 ng·h/mL
  t max (mean ± SD): 1.04 ± 0.53 h
  t ½ (mean ± SD): 0.90 ± 0.86 h
[1]; [7]
  C max (mean ± SD): 17.92 ± 20.38 ng/mL
[1]; [8]
  AUCt (mean ± SD): 25.04 ± 27.41 ng·h/mL
  AUC∞ (mean ± SD): 25.69 ± 27.54 ng·h/mL
  t max (mean ± SD): 0.83 ± 0.29 h
  t ½ (mean ± SD): 0.84 ± 0.20 h
[2]; [15]
  C max: 16.4 ng/mL
[2]; healthy volunteers, clopidogrel 75 mg, ref 32
  C max: 11 ng/mL
